Results: ChEMBL document CHEMBL4118076, “Azide-alkyne cycloaddition towards 1H-1,2,3-triazole-tethered gatifloxacin and isatin conjugates: Design, synthesis and in vitro anti-mycobacterial evaluation” (Eur J Med Chem, 2017)
Converted amounts (≈) assume the structure as drawn.

Legend:
[1] = test system: Mycobacterium tuberculosis; experiment: Antimycobacterial activity against Mycobacterium tuberculosis H37Rv after 3 to 7 days by rapid direct susceptibility test; assay type: functional
Summary of the method: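 Two-fold DMSO dilutions, 0.0125 to 200 μg/mL for H37Rv and 0.062 to 128 μg/mL for the MDR strain (resistant to INH, RIF and ethambutol), mixed with suspension containing 4×10^-3 mg cells. Sealed plates incubated at 37 °C in a wet box. Growth was read visually under high magnification at 3 days and again 7 days later. MIC is the lowest concentration giving complete growth inhibition.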

[2] = Cytotoxicity against African green monkey Vero cells assessed as reduction in cell viability after 72 hrs by MTT assay; assay type: cell-based; conditions: chlorocebus sabaeus
Summary of the method: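 VERO cells kept in MEM with Earle's salts + 10% FBS, 37 °C, 5% CO2; seeded 1×10^4 cells/well, recovered 24 h, then medium swapped for assay medium with compound (DMSO-dissolved, 1000 to 4 μg/mL) or drug-free. Viability by MTT after 72 h exposure; CC50 calculated by Bliss analysis.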

[3] = test system: Mycobacterium tuberculosis; experiment: Potency index, ratio of gatifloxacin MIC90 to compound MIC90 for Mycobacterium tuberculosis H37Rv; assay type: functional
[4] = test system: Mycobacterium tuberculosis; experiment: Potency index, ratio of rifampicin MIC90 to compound MIC90 for Mycobacterium tuberculosis H37Rv; assay type: functional

SMILES | MIC90 [1] [µg/mL] | CC50 at 72 h [2] [µg/mL] | Ratio [3] | Ratio [4]
NNC(=O)c1ccncc1 [ISONIAZID] | 0.05 (≈ 0.365 µM) |  |  | 
COc1c(N2CCNC(C)C2)c(F)cc2c(=O)c(C(=O)O)cn(C3CC3)c12 (centres undefined) [GATIFLOXACIN] | 0.78 (≈ 2.08 µM) |  |  | 
COc1c(N2CCN(Cc3cn(CCN4C(=O)C(=O)c5cc(C)ccc54)nn3)C(C)C2)c(F)cc2c(=O)c(C(=O)O)cn(C3CC3)c12 (centres undefined) | 1.56 (≈ 2.42 µM) | 250 (≈ 388 µM) |  | 
COc1c(N2CCN(Cc3cn(CCN4C(=O)C(=O)c5ccccc54)nn3)C(C)C2)c(F)cc2c(=O)c(C(=O)O)cn(C3CC3)c12 (centres undefined) | 1.56 (≈ 2.48 µM) | 125 (≈ 199 µM) |  | 
CO/N=C1\C(=O)N(CCn2cc(CN3CCN(c4c(F)cc5c(=O)c(C(=O)O)cn(C6CC6)c5c4OC)CC3C)nn2)c2ccc(Cl)cc21 (centres undefined) | 0.1 (≈ 0.144 µM) | 7.8 (≈ 11.3 µM) | 4 - 8 | 4 - 8
COc1c(N2CCN(Cc3cn(CCN4C(=O)C(=O)c5cc(Cl)ccc54)nn3)C(C)C2)c(F)cc2c(=O)c(C(=O)O)cn(C3CC3)c12 (centres undefined) | 0.39 (≈ 0.587 µM) | 62.5 (≈ 94.1 µM) |  | 
CO/N=C1\C(=O)N(CCn2cc(CN3CCN(c4c(F)cc5c(=O)c(C(=O)O)cn(C6CC6)c5c4OC)CC3C)nn2)c2ccc(C)cc21 (centres undefined) | 1.56 (≈ 2.32 µM) | 31.2 (≈ 46.4 µM) |  | 
COc1c(N2CCN(Cc3cn(CCN4C(=O)/C(=N\O)c5ccccc54)nn3)C(C)C2)c(F)cc2c(=O)c(C(=O)O)cn(C3CC3)c12 (centres undefined) | 3.12 (≈ 4.84 µM) | 250 (≈ 388 µM) |  | 
COc1c(N2CCN(Cc3cn(CCN4C(=O)C(=O)c5cc(F)ccc54)nn3)C(C)C2)c(F)cc2c(=O)c(C(=O)O)cn(C3CC3)c12 (centres undefined) | 0.78 (≈ 1.2 µM) | 125 (≈ 193 µM) |  | 
CO/N=C1\C(=O)N(CCn2cc(CN3CCN(c4c(F)cc5c(=O)c(C(=O)O)cn(C6CC6)c5c4OC)CC3C)nn2)c2ccc(F)cc21 (centres undefined) | 0.2 (≈ 0.296 µM) | 7.8 (≈ 11.5 µM) |  | 
CO[C@H]1/C=C/O[C@@]2(C)Oc3c(C)c(O)c4c(O)c(c(/C=N/N5CCN(C)CC5)c(O)c4c3C2=O)NC(=O)/C(C)=C\C=C\[C@H](C)[C@H](O)[C@@H](C)[C@@H](O)[C@@H](C)[C@H](OC(C)=O)[C@@H]1C [RIFAMPIN] | 0.39 (≈ 0.474 µM) |  |  | 
COc1c(N2CCN(Cc3cn(CCN4C(=O)/C(=N\O)c5cc(C)ccc54)nn3)C(C)C2)c(F)cc2c(=O)c(C(=O)O)cn(C3CC3)c12 (centres undefined) | 6.25 (≈ 9.49 µM) | 62.5 (≈ 94.9 µM) |  | 
COc1c(N2CCN(Cc3cn(CCN4C(=O)/C(=N\O)c5cc(F)ccc54)nn3)C(C)C2)c(F)cc2c(=O)c(C(=O)O)cn(C3CC3)c12 (centres undefined) | 1.56 (≈ 2.35 µM) | 7.8 (≈ 11.8 µM) |  | 
CO/N=C1\C(=O)N(CCn2cc(CN3CCN(c4c(F)cc5c(=O)c(C(=O)O)cn(C6CC6)c5c4OC)CC3C)nn2)c2ccccc21 (centres undefined) | 0.78 (≈ 1.18 µM) | 62.5 (≈ 94.9 µM) |  | 
COc1c(N2CCN(Cc3cn(CCN4C(=O)/C(=N\O)c5cc(Cl)ccc54)nn3)C(C)C2)c(F)cc2c(=O)c(C(=O)O)cn(C3CC3)c12 (centres undefined) | 0.78 (≈ 1.15 µM) | 31.2 (≈ 45.9 µM) |  | 
